This is an account of results in ChEMBL document CHEMBL4024770, “Augmentation of Anticancer Drug Efficacy in Murine Hepatocellular Carcinoma Cells by a Peripherally Acting Competitive N-Methyl-d-aspartate (NMDA) Receptor Antagonist” (J Med Chem, 2017).

The source made the active and inactive calls. The rule behind the calls is not given here.

The species named for data set [1] is Mus musculus. Nature of the data set: Antagonist activity at NMDA receptor in Nras driven p53 deficient mouse HCC cell membranes assessed as PGE2 levels at 100 uM after 24 hrs by LC-MS/MS method relative to control. On the set-up: scale not given: the % may be the effect or the level left. In a few lines:
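Nras-driven p53−/− mouse HCC cells in DMEM/10% FBS were incubated 24 h with or without 100 μM compound. This was done without LPS and with LPS (2.5 μg/mL) in the growth medium. Cells were washed with ice-cold HBSS and lysed in acetonitrile on ice. PGE2 in the lysates was quantified by LC-MS/MS and expressed as % of control. Mean ± SEM, n=3; one-way ANOVA/Tukey.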

The test system of a further data set is Liver. The data set can be described thus: Tmax in mouse liver at 10 mg/kg, ip administered as bolus dose by LC-MS/MS analysis. Type of data set: ADME, organism-based. To be noted: in vivo. The method in brief: (§1)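 Adult male mice (25 ± 5 g) given a single 10 mg/kg i.p. bolus, prepared as a 5.0 mM solution in 0.9% NaCl. Animals were decapitated at five time points between 10 and 240 min. Plasma was precipitated with acetonitrile containing internal standard. Brain and liver were homogenized in water (1:3) and precipitated the same way. Analysis by LC-MS/MS, with AUC0–240, Cmax, tmax, t½β and liver/plasma ratio derived from the concentration-time data.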

Data set [2] is filed under the species Mus musculus. Nature of the data set: Antagonist activity at NMDA receptor in Nras driven p53 deficient mouse HCC cell membranes assessed as LPS-stimulated PGE2 levels at 10 uM after 24 hrs by LC-MS/MS method (reference value: 162 +/- 7%). On the set-up: scale not given: the % may be the effect or the level left. The method in brief:
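Mouse Nras-driven p53−/− HCC cells in DMEM with 2 mM L-glutamine, 10% heat-inactivated FBS and penicillin/streptomycin. Cells incubated 24 h with or without antagonist, either without LPS or with 2.5 μg/mL LPS in the growth medium. Cells washed three times with ice-cold HBSS and lysed in acetonitrile on ice. PGE₂ in lysates measured by LC-MS/MS (LLOQ 1 nM) and expressed as % of control; n=3.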

The species named for data set [3] is Mus musculus. Nature of the data set: Antagonist activity at NMDA receptor in Nras driven p53 deficient mouse HCC cell membranes assessed as Slc2a1 protein expression levels at 10 uM by […] analysis relative to control. Further details: scale not given: the % may be the effect or the level left. The method in brief: (§2)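 Mouse Nras-driven p53−/− HCC cells in DMEM with 10% FBS, exposed 48 h with or without 10 μM antagonist, washed, pelleted and snap-frozen. Crude membrane fraction isolated. 50 μg protein reduced, alkylated, precipitated, then Lys-C digested (3 h, rt) and trypsin digested (1:100, 37°C, 16 h). One unique peptide per transporter quantified by multiplexed SRM/MRM LC-MS/MS against stable isotope-labelled standards. Unpaired two-tailed t-test versus control, n=4.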

For data set [4], the species on record is Mus musculus. The data set can be described thus: Antagonist activity at NMDA receptor in Nras driven p53 deficient mouse HCC cell membranes assessed as inhibition of NMDA-induced intracellular Ca2+ transients at 25 to 40 uM […] by fluo-4AM dye-based fluorescence assay. In a few lines: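 Mouse HCC cells were loaded with Fluo-4-AM (5 μM, 45 min), then washed out for 20 min in HEPES-buffered saline, pH 7.4. Ca2+ transients were evoked by 15 s applications of 150 μM NMDA via fast perfusion. This was done alone or with antagonist at 25 or […] μM, imaged at 495 nm excitation. Data were scored as % responding, mean ± SEM, n=5.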

A further data set concerns Plasma. The data set can be described thus: AUC (0 to 240 mins) in mouse plasma at 10 mg/kg, ip administered as bolus dose by LC-MS/MS analysis. Further details: time < 4 hr, dose 10 mg/kg, route intraperitoneal. The following applies: in vivo, 4 h. It counts as ADME, organism-based. In a few lines:
as §1

Data set [5] is filed under the species Mus musculus. Nature of the data set: Antagonist activity at NMDA receptor in Nras driven p53 deficient mouse HCC cell membranes assessed as Abcc4 protein expression levels at 10 uM by […] analysis relative to control. Further details: scale not given: the % may be the effect or the level left. In a few lines:
as §2

The species entered for data set [6] is Mus musculus. The data set can be described thus: Antagonist activity at NMDA receptor in Nras driven p53 deficient mouse HCC cell membranes assessed as potentiation of 5 uM sorafenib-mediated antiproliferative activity by measuring cell viability at 100 uM after 72 hrs by resazurin assay (reference value: […] +/- […]%). (Alamar Blue is a resazurin reagent that responds to reducing activity.)

Data set [7] is filed under the species Mus musculus. Nature of the data set: Antagonist activity at NMDA receptor in Nras driven p53 deficient mouse HCC cell membranes assessed as decrease in Slc7a5 protein expression levels by measuring [14C]-L-leucine accumulation at 10 uM preincubated for 24 hrs followed by compound wash out and addition of [14C]-L-leucine measured after 5 mins by scintillation counting method relative to control. Further details: scale not given: the % may be the effect or the level left. In a few lines: (§3)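 Nras p53−/− HCC cells (1 × 10⁵/well) were pretreated 24 h with or without 10 μM. They were then washed 3× in warm HBSS (choline chloride, pH 7.4) and incubated at 37 °C with probe in HBSS. Incubation was 30 min for [3H]-digoxin, 20 μM fluorescein or 10 μM sorafenib, and 5 min for [14C]-L-leucine or [14C]-D-glucose. Cells were washed ice-cold and lysed in 0.1 M NaOH. Read-out was scintillation, fluorescence or LC-MS/MS, normalized to protein.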

Data set [8] has as its target Glutamate receptor ionotropic, kainate 1 (Rattus norvegicus, UniProt P22756). Nature of the data set: Displacement of [3H]-SYM2081 from recombinant homomeric rat GluK1 (Q)1b receptor expressed in baculovirus infected Sf9 insect cell membranes by scintillation counting method. A general note: Loss of bound radioactivity is the signal in a displacement assay; it reports binding, not function.

Data set [9] addresses Glutamate NMDA receptor; Grin1/Grin2b (Rattus norvegicus, UniProt P35439+Q00960). The data set can be described thus: Antagonist activity at recombinant rat GluN1a/GluN2B expressed in Xenopus laevis oocytes assessed as inhibition of glycine/glutamate-mediated current responses by two-electrode voltage clamp method. It counts as cell-based. The method in brief:
(§4)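 Xenopus oocytes were injected with rat GluN1 and GluN2A–D cRNA (1:2) and recorded 2–6 days later by TEVC at room temperature, −40 mV, in Ba2+-containing recording solution, pH 7.4. Currents were evoked by 100 μM glycine plus glutamate at 2–3× EC50: 10 μM for GluN2A, 3 μM for GluN2B and GluN2C, 1 μM for GluN2D. IC50 from Hill fits per oocyte; Ki estimated.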
Background: Two-electrode voltage clamp is typically applied to oocytes expressing channels or transporters.

The species entered for data set [10] is Mus musculus. Nature of the data set: Antagonist activity at NMDA receptor in Nras driven p53 deficient mouse HCC cell membranes assessed as decrease in Abcb1/Abcg2 protein expression levels by measuring sorafenib accumulation at 10 uM preincubated for 24 hrs followed by compound wash out and addition of sorafenib measured after 30 mins by LC/MS-MS method relative to control. Further details: scale not given: the % may be the effect or the level left. The method in brief:
as §3

The test system of data set [11] is Brain. Nature of the data set: AUC (0 to 240 mins) in mouse brain at 10 mg/kg, ip administered as bolus dose by LC-MS/MS analysis. Type of data set: ADME, organism-based. Further details: dose 10 mg/kg, time < 4 hr, route intraperitoneal. To be noted: in vivo, 4 h. The method in brief:
as §1

In data set [12] the test system is Brain. Nature of the data set: Tmax in mouse brain at 10 mg/kg, ip administered as bolus dose by LC-MS/MS analysis. Type of data set: ADME, organism-based. To be noted: in vivo. The method in brief:
as §1

The target of data set [13] is Ionotropic glutamate receptor NMDA 1/2D (Rattus norvegicus, UniProt P35439+Q62645). The data set can be described thus: Antagonist activity at recombinant rat GluN1a/GluN2D expressed in Xenopus laevis oocytes assessed as inhibition of glycine/glutamate-mediated current responses by two-electrode voltage clamp method. It counts as cell-based. The method in brief:
as §4

Glutamate NMDA receptor; Grin1/Grin2b, sequence (Q00960 whole entry, other chains not shown): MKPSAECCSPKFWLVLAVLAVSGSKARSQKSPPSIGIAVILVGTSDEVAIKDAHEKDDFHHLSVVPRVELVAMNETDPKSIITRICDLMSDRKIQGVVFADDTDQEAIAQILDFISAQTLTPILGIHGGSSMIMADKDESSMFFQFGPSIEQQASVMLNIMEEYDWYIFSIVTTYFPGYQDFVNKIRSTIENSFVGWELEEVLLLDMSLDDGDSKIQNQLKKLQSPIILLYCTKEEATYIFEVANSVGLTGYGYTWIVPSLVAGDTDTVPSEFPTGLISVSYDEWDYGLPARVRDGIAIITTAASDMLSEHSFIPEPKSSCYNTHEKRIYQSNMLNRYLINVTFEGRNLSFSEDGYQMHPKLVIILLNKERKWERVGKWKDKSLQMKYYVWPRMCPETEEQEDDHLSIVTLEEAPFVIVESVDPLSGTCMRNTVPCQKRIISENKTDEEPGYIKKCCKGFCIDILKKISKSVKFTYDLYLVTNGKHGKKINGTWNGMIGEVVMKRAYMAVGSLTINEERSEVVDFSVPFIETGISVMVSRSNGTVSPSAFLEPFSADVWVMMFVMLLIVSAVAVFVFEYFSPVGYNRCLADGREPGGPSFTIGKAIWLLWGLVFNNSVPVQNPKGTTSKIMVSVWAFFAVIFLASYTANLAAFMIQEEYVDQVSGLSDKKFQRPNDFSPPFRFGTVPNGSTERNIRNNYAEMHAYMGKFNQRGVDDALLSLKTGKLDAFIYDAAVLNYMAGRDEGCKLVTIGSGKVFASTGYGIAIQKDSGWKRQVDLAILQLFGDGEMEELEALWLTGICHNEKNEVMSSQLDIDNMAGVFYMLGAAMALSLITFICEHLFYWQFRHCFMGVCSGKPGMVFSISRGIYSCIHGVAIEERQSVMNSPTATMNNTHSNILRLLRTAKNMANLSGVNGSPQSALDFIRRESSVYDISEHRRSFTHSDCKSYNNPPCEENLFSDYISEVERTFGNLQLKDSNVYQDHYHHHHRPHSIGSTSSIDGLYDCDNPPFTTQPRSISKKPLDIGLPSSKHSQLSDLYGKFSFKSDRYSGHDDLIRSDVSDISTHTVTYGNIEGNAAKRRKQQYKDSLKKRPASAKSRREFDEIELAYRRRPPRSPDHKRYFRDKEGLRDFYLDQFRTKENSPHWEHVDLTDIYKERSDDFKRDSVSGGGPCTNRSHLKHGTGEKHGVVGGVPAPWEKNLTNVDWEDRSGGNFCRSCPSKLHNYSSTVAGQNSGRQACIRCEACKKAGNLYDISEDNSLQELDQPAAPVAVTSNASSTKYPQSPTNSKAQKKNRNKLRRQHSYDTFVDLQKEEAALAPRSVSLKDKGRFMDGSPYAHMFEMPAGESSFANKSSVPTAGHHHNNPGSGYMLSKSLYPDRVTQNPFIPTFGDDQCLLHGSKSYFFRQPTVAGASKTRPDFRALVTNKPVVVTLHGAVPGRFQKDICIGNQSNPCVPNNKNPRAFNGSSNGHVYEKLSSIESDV
Ionotropic glutamate receptor NMDA 1/2D, sequence (Q62645 whole entry, other chains not shown): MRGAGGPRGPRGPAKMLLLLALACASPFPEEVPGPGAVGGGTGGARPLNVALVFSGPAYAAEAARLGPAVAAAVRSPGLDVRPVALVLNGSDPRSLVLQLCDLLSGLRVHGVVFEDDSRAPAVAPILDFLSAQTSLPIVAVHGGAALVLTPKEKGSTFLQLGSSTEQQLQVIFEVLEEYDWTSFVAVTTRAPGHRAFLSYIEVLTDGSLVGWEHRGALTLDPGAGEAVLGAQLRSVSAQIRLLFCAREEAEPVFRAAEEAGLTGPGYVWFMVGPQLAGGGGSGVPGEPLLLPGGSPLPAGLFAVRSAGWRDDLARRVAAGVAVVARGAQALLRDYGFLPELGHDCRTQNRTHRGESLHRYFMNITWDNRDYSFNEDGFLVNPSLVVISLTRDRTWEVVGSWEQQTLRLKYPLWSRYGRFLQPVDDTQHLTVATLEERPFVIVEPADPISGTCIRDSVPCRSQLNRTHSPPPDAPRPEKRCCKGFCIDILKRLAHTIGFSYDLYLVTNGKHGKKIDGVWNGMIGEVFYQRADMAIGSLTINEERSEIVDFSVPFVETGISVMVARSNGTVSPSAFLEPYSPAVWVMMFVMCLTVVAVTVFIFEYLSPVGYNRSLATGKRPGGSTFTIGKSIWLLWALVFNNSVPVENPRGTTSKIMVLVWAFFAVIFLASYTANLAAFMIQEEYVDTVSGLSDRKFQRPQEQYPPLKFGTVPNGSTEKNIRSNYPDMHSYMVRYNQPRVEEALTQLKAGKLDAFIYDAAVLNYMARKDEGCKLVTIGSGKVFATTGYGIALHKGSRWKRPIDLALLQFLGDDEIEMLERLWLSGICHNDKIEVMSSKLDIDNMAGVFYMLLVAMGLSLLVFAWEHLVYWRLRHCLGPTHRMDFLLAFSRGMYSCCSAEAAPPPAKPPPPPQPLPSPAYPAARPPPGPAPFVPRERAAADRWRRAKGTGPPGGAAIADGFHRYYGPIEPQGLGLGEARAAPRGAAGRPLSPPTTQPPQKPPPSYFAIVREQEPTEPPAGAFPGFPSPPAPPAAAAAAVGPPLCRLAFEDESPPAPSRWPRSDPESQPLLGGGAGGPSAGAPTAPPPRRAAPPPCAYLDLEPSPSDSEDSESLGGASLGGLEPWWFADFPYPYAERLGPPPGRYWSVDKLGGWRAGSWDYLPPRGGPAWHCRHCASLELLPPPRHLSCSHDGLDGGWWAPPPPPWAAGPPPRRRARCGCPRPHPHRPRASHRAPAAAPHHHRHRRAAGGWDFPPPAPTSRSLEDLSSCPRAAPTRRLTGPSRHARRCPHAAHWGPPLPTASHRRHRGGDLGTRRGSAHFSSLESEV
Glutamate receptor ionotropic, kainate 1, sequence (P22756 whole entry): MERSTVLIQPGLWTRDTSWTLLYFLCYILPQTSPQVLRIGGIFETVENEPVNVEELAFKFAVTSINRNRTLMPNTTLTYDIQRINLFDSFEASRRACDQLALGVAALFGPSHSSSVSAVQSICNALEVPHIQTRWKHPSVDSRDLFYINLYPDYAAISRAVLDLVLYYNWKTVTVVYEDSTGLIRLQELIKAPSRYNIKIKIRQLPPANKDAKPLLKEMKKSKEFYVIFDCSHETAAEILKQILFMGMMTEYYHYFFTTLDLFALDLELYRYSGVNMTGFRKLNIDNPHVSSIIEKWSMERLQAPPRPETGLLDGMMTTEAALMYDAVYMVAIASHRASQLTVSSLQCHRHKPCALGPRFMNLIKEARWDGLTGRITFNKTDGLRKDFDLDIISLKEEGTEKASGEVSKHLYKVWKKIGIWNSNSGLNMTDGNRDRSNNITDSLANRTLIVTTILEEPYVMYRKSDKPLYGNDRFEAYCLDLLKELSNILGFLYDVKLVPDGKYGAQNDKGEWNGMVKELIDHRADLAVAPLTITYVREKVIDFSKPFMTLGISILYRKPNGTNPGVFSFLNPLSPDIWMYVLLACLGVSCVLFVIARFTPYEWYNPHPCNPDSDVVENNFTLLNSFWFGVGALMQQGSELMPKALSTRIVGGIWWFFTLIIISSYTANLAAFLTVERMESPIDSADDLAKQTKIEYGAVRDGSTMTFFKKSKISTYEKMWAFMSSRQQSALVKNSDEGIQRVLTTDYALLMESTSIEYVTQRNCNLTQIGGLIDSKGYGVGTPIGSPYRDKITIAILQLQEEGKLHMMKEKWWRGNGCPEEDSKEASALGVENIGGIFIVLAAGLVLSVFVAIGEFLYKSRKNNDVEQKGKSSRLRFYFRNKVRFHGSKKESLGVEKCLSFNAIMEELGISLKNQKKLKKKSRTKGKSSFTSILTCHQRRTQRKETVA

With `Cl.O=C(O)c1cc([C@H]2CCN[C@@H]2C(=O)O)ccc1Cl`, the Activity in the data set listed under Mus musculus [1] worked out at 48%; in the data set listed under Mus musculus [2], 127%; in the data set listed under Mus musculus [3], 42%; in the data set filed under Mus musculus [5] it was 14%; in the data set listed under Mus musculus [6], 35%; in the data set filed under Mus musculus [7], 81%. In addition, the Activity in the data set listed under Mus musculus [10] came out at 152%. The Tmax with Liver and in the data set on Brain [12] was 30 min in each case. Moreover, in the data set listed under Mus musculus [4], the inhibition result was “Active”. The AUC with Plasma is 3020 nmol·min/g; with Brain [11] it was 13 nmol·min/g. Besides, the inhibitory constant (Ki) (usually a measure of affinity in units of concentration, obtained from inhibition or displacement) in data set [8] is 154 µM; in [9], 10 µM; in data set [13], 41 µM. Besides, the 50% inhibitory concentration (IC50) – broadly, the point on the concentration scale where inhibition reaches its midpoint – was found to be 29 µM in [9] and 170 µM in data set [13].
